Test results: ChEMBL document CHEMBL1126775, “A pharmacological, crystallographic, and quantum chemical study of new inotropic agents” (J Med Chem, 1993)
“And” between values parts separate entries of the source, which are not always exact repeats. Equal entries are not always repeated.

Assays:
[1] = species: Cavia porcellus; assay: Effect on frequency rate of spontaneously beating atria from reserpine treated guinea pigs at the concentration of 2 x 10 e-3 M (negative chronotropic ionotropic effect); assay type: functional
[2] = species: Cavia porcellus; assay: Effect on frequency rate of spontaneously beating atria from reserpine treated guinea pigs at the concentration of 10 e-4 M (negative chronotropic ionotropic effect); assay type: functional
[3] = species: Cavia porcellus; assay: Effect on contractile force of spontaneously beating atria from reserpine treated guinea pigs at the concentration of 10 e-5 M; assay type: functional
[4] = species: Cavia porcellus; assay: Effect on contractile force of spontaneously beating atria from reserpine treated guinea pigs at the concentration of 2 x 10 e-3 M (negative ionotropic effect); assay type: functional
[5] = species: Cavia porcellus; assay: Effect on contractile force of spontaneously beating atria from reserpine treated guinea pigs at the concentration of 5x 10 e-4 M (negative ionotropic effect); assay type: functional
[6] = species: Cavia porcellus; assay: Effect on contractile force of spontaneously beating atria from reserpine treated guinea pigs at the concentration of 10 e-4 M (negative ionotropic effect); assay type: functional
[7] = species: Cavia porcellus; assay: Effect on contractile force of spontaneously beating atria from reserpine treated guinea pigs at the concentration of 10 e-3 M (negative ionotropic effect); assay type: functional
[8] = species: Cavia porcellus; assay: Effect on contractile force of spontaneously beating atria from reserpine treated guinea pigs at the concentration of 5x 10 e-5 M (negative ionotropic effect); assay type: functional
[9] = species: Cavia porcellus; assay: Effect on frequency rate of spontaneously beating atria from reserpine treated guinea pigs at the concentration of 10 e-3 M (negative chronotropic ionotropic effect); assay type: functional
[10] = species: Cavia porcellus; assay: Effect on frequency rate of spontaneously beating atria from reserpine treated guinea pigs at the concentration of 5 x 10 e-4 M (negative chronotropic ionotropic effect); assay type: functional
[11] = species: Cavia porcellus; assay: Effect on frequency rate of spontaneously beating atria from reserpine treated guinea pigs at the concentration of 5 x 10 e-5 M (negative chronotropic ionotropic effect)
[12] = species: Cavia porcellus; assay: Effect on frequency rate of spontaneously beating atria from reserpine treated guinea pigs at the concentration of 10 e-3 M; assay type: functional
[13] = species: Cavia porcellus; assay: Effect on contractile force of spontaneously beating atria from reserpine treated guinea pigs at the concentration of 10 e-3 M; assay type: functional
[14] = species: Cavia porcellus; assay: Effect on frequency rate of spontaneously beating atria from reserpine treated guinea pigs at the concentration of 10 e-4 M; assay type: functional
[15] = species: Cavia porcellus; assay: Effect on frequency rate of spontaneously beating atria from reserpine treated guinea pigs at the concentration of 10 e-5 M; assay type: functional
[16] = species: Cavia porcellus; assay: Effect on contractile force of spontaneously beating atria from reserpine treated guinea pigs at the concentration of 5x 10 e-5 M; assay type: functional
[17] = species: Cavia porcellus; assay: Effect on frequency rate of spontaneously beating atria from reserpine treated guinea pigs at the concentration of 2 x 10 e-3 M; assay type: functional
[18] = species: Cavia porcellus; assay: Effect on frequency rate of spontaneously beating atria from reserpine treated guinea pigs at the concentration of 5 x 10 e-4 M; assay type: functional
[19] = species: Cavia porcellus; assay: Effect on contractile force of spontaneously beating atria from reserpine treated guinea pigs at the concentration of 2 x 10 e-3 M; assay type: functional
[20] = species: Cavia porcellus; assay: Effect on contractile force of spontaneously beating atria from reserpine treated guinea pigs at the concentration of 10 e-4 M; assay type: functional
[21] = species: Cavia porcellus; assay: Effect on contractile force of spontaneously beating atria from reserpine treated guinea pigs at the concentration of 5x 10 e-4 M; assay type: functional
[22] = species: Cavia porcellus; assay: Effect on contractile force of spontaneously beating atria from reserpine treated guinea pigs at the concentration of 10 e-5 M; arrhythmias; assay type: functional
[23] = species: Cavia porcellus; assay: Inotropic effect in electrically driven left atrium from reserpine-treated guinea pig at the concentration of 2 x 10 e-3 M; assay type: functional, Cardiac atrium
Outline: (§1)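 Atria from reserpine-pretreated guinea pigs (2 mg/kg ip, 48 and 24 h), tyramine-unresponsive only. Left atrium loaded 0.5 g, paced at 1.5 Hz with 3-ms square pulses at 10–20% above threshold. Equilibrated 90 min. Agents added cumulatively, 5 min per concentration. Isometric developed tension expressed as % increase over control.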

[24] = species: Cavia porcellus; assay: Inotropic effect in electrically driven left atrium from reserpine-treated guinea pig at the concentration of 10 e-3 M; assay type: functional, Cardiac atrium; outline: as §1
[25] = species: Cavia porcellus; assay: Inotropic effect in electrically driven left atrium from reserpine-treated guinea pig at the concentration of 5 x 10 e-4 M; assay type: functional, Cardiac atrium; outline: as §1
[26] = Logarithm of the sum of contributions of each atom to the total lipophilicity of the molecule; assay type: physicochemical; settings: octanol/water
[27] = species: Cavia porcellus; assay: Inotropic effect in electrically driven left atrium from reserpine-treated guinea pig at the concentration of 10 e-5 M; assay type: functional, Cardiac atrium; outline: as §1
[28] = species: Cavia porcellus; assay: Inotropic effect in electrically driven left atrium from reserpine-treated guinea pig at the concentration of 5 x 10 e-5 M; assay type: functional, Cardiac atrium; outline: as §1
[29] = species: Cavia porcellus; assay: Inotropic effect in electrically driven left atrium from reserpine-treated guinea pig at the concentration of 10 e-4 M; assay type: functional, Cardiac atrium; outline: as §1

SMILES | Increase [1] [%] | Increase [2] [%] | Increase [3] [%] | Increase [4] [%] | Increase [5] [%] | Increase [6] [%] | Increase [7] [%] | Increase [9] [%] | Increase [10] [%] | Increase [11] | Increase [12] [%] | Increase [13] [%] | Increase [14] [%] | Increase [15] | Increase [16] [%] | Increase [17] [%] | Increase [18] [%] | Increase [19] [%] | Increase [20] [%] | Increase [21] [%] | further results
O=C(O)c1cc(C(=O)c2ccccc2)c(-c2ccccc2)nc1O | -35.93 | -5.31 | 2.45 | -100 | -61.56 | -10.02 | -90.39 | -25.3 | -14.43 | -2.23% and -3.38% | – | – | – | – | – | – | – | – | – | – | Increase [8]: -1.52%
CC(C)C(=O)c1cc(C(=O)O)c(O)nc1C(C)C | – | – | 3.46 | -99.99 | -49.63 | -8.88 | – | – | – | – | 16.19 | -82.26 | 6.01 | 0.58% and 0.75% | 3.21 | 11.35 | 23.17 | – | – | – | –
CC1(C)CC(=O)c2ccc(O)nc2C1 | – | – | 0 | – | -5.5 | -3.46 | – | – | – | – | 1.06 | 2.45 | 1.05 | 0% and 1.27% | – | 2.65 | 1.09 | 4.71 | – | – | Increase [8]: -3.45%
O=C1CCCc2nc(O)ccc21 | – | – | 0.48 | – | – | – | – | – | – | – | 15.52 | 25.64 | 6.26 | 0% | 7.65 | 18.17 | 12.44 | 26.56 | 14.7 | 23.87 | –
CC(C)(C)C(=O)c1cc(C#N)c(O)nc1C(C)(C)C | -15.71 | -0.44 | 7.34 | -89.11 | -66.56 | -16.07 | -81.39 | -14.41 | -6.73 | – | – | – | – | 2.98% and 0.28% | 11.34 | – | – | – | – | – | –
O=C(O)c1cc2c(nc1O)CCCC2=O | – | – | – | – | – | – | – | – | – | – | – | – | – | – | – | – | – | – | – | – | Increase [22]: arrhythmias
CC(C)C(=O)c1ccc(O)nc1C(C)C | – | -0.99 | 5.34 | -44.47 | -9.42 | – | -26.37 | – | – | -3.28% and -5.14% | 26.33 | – | – | – | 11.69 | 32.13 | 20.8 | – | 16.38 | – | –
Cc1[nH]c(=O)c(C#N)cc1-c1ccncc1 [MILRINONE] | – | – | 18.25 | – | – | – | – | – | – | – | 39.2 | 33.09 | 35.26 | 16.41% and 28.1% | 31.32 | 31.79 | 43.96 | 29.31 | 38.76 | 46.52 | Increase [23]: 37.95%; Increase [24]: 41.96%; Increase [25]: 44.72%; logP [26]: 2.89; Increase [27]: 13.25%; Increase [28]: 22.83%; Increase [29]: 34.61%
N#Cc1cc2c(nc1O)CCCC2=O | -0.79 | -6.06 | 2.59 | – | – | – | – | -0.57 | -3.85 | -3.08% | – | 23.3 | – | 3.02% | 7.87 | – | – | 13.01 | 16.12 | 25.67 | –
O=C(O)c1cc2c(nc1O)CC(c1ccccc1)CC2=O (stereo not given) | -27.07 | -1.21 | 1.53 | – | -7.59 | -1.21 | -23.77 | -13.88 | -4.58 | – | – | – | – | 0.58% and 1.22% | 2.21 | – | – | -27.77 | – | – | –
CC(C)C(=O)c1cc(C#N)c(O)nc1C(C)C | – | – | 8.22 | -86.43 | -34.43 | – | -67.64 | – | – | – | 22.83 | – | 9.64 | 2.33% and 5.14% | 11.62 | 16.27 | 18.85 | – | 1.42 | – | –
CC(=O)c1ccc(O)nc1C | – | – | 5.35 | – | – | – | – | – | – | – | 10.85 | 10.27 | 4.7 | 1.79% and 4.14% | 5.84 | 14.19 | 10.85 | 10.35 | 10.35 | 9.72 | –
Nc1cc(-c2ccncc2)c[nH]c1=O [INAMRINONE] | – | – | 7.08 | – | – | – | – | – | – | – | 30.69 | 28.81 | 15.68 | 4.62% and 8.85% | 11.52 | 26.3 | 24.11 | 25.3 | 17.92 | 23.92 | Increase [23]: 34.6%; Increase [24]: 27%; Increase [25]: 22.3%; logP [26]: 2.66; Increase [27]: 4.5%; Increase [28]: 6.49%; Increase [29]: 17.52%
CC1(C)CC(=O)c2cc(C(=O)O)c(O)nc2C1 | -4.76 | – | 0.51 | -4.46 | – | – | -3.94 | -2.94 | -0.69 | – | – | – | 0.88 | 0.41% and 1.8% | 2.7 | – | – | – | 1.66 | -0.69 | –
CC(=O)c1cc(C(=O)O)c(O)nc1C | -1.39 | -5.67 | 2.63 | – | – | – | – | -1.43 | -2.31 | -4.2% and -4.31% | – | 11.48 | – | – | 5.72 | – | – | 10.83 | 5.46 | 9.55 | –
CC1CC(=O)c2cc(C(=O)O)c(O)nc2C1 (stereo not given) | – | – | 2.55 | – | – | – | – | – | – | – | 7.38 | 8.37 | 3.58 | 1.5% and 2.78% | 3.78 | 10.36 | 6.53 | 11.38 | 4.57 | 8.53 | –
N#Cc1cc(C(=O)c2ccccc2)c(-c2ccccc2)nc1O | -9.96 | -3.36 | 1.22 | -39.43 | -32.19 | -22.26 | -35.54 | -8.29 | -6.26 | -3.01% | – | – | – | 0.5% | – | – | – | – | – | – | Increase [8]: -6.67%
O=C1CC(c2ccccc2)Cc2nc(O)ccc21 (stereo not given) | – | – | 2.28 | – | – | – | – | – | – | -3.42% | 12.61 | 1.73 | 5.61 | 2.19% | 4.52 | 14.52 | 8.85 | 3.44 | 1.2 | 1.46 | –
